ChEMBL document CHEMBL1142242, “Indanylacetic acid derivatives carrying 4-thiazolyl-phenoxy tail groups, a new class of potent PPAR alpha/gamma/delta pan agonists: synthesis, structure-activity relationship, and in vivo efficacy” (J Med Chem, 2007)
Active and inactive are the calls of the source. The calls are words filed in the database; no cut-off is given here.

How the values were obtained:
Mus musculus [1] = assay: Reduction of plasma triglyceride level in male human apoA1 transgenic mouse at 10 mg/kg; type: functional, organism-based; parameters: dose 10 mg/kg
Procedure, shortened: (§1)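 hApoA1 transgenic mice, 6 weeks old at purchase, grouped by equal baseline plasma triglyceride; oral dosing once daily for 7 days in 0.5% methylcellulose in water; bled ~24 h after last dose; plasma triglyceride and HDLc by autoanalyzer; mean ± SEM, 6-8 mice.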

Mus musculus [2] = assay: Increase of plasma HDLc level in male human apoA1 transgenic mouse at 10 mg/kg; type: functional, organism-based; parameters: dose 10 mg/kg; procedure, shortened: as §1
Mus musculus [3] = assay: Increase of plasma HDLc level in female human apoA1 transgenic mouse at 10 mg/kg; type: functional, organism-based; parameters: dose 10 mg/kg; procedure, shortened: as §1
[4] = target: T1, Peroxisome proliferator-activated receptor alpha (Homo sapiens, UniProt Q07869); assay: Agonist activity at human PPAR alpha by FRET assay; type: functional
T1 sequence (Q07869 whole entry): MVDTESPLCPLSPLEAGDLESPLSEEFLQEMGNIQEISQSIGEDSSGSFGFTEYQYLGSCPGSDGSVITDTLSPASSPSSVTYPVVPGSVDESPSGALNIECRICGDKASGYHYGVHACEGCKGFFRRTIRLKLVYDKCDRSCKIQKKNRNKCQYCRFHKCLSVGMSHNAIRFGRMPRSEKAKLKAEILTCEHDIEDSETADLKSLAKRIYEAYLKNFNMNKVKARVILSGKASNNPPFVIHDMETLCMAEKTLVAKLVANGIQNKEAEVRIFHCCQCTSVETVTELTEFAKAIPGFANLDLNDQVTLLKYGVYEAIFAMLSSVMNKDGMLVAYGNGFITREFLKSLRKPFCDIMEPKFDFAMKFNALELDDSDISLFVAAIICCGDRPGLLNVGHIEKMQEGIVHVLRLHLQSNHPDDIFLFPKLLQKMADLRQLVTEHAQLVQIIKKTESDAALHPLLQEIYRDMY
Procedure, shortened: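 Human PPARα ligand binding domain (GST-tagged) association with biotin-labeled co-activator CBP; Eu-labeled anti-GST antibody and streptavidin-APC; incubated 2 h at rt in buffer with or without compound; fluorescence read at 615 or 655 nm emission, 340 nm excitation.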

[5] = target: T2, Peroxisome proliferator-activated receptor delta (Homo sapiens, UniProt Q03181); assay: Agonist activity at human PPAR delta by FRET assay; type: functional
T2 sequence (Q03181 whole entry): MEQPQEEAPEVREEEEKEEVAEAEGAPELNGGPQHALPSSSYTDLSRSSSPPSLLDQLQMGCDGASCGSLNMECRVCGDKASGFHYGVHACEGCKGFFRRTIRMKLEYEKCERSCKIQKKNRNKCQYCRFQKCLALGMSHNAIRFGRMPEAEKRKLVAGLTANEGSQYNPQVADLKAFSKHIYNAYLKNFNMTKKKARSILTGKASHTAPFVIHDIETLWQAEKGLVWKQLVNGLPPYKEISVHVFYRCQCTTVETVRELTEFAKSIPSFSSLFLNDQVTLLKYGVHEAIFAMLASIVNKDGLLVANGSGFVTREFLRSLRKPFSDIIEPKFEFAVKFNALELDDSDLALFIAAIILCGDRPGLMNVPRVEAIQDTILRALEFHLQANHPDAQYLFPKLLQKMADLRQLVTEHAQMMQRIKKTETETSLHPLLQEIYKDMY

[6] = target: T3, Peroxisome proliferator-activated receptor gamma (Mus musculus, UniProt P37238); assay: Agonist activity at PPAR gamma in mouse 3T3L1 cells assessed as increase in insulin receptor by IRBA; type: functional, cell-based, 3T3-L1
T3 sequence (P37238 whole entry): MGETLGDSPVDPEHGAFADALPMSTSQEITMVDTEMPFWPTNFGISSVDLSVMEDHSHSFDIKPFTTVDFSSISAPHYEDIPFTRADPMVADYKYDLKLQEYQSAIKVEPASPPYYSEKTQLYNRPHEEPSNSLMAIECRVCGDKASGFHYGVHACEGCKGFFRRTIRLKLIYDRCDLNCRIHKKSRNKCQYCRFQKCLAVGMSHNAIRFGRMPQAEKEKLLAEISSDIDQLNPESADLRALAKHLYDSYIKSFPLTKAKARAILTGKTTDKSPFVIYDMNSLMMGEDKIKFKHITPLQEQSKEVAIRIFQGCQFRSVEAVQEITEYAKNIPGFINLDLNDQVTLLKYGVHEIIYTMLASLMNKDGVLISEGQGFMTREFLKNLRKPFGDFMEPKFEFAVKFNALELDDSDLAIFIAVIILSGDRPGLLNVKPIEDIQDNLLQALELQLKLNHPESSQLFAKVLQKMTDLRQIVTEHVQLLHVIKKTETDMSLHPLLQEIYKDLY

| SMILES | Activity (Mus musculus [1]) | Activity (Mus musculus [2]) | Activity (Mus musculus [3]) | EC50 [4] [nM] | EC50 [5] [nM] | EC50 [6] [nM] |
| --- | --- | --- | --- | --- | --- | --- |
| Cc1cc(SCc2sc(-c3ccc(C(F)(F)F)cc3)nc2C)ccc1OCC(=O)O | Dose-dependent effect | Dose-dependent effect | Active |  |  |  |
| COc1ccncc1-c1ccc(OCCCOc2ccc3c(c2)CC[C@H]3CC(=O)O)cc1 |  |  |  | > 10000 | 43 | 485 |
| CCCc1cc(-c2nc(OC(C)C)cs2)ccc1OCCCOc1ccc2c(c1)CC[C@H]2CC(=O)O |  |  |  | 47 | 2.3 | 45 |
| O=C(O)C[C@@H]1CCc2cc(OCCCOc3ccc(-c4ccc(C(F)(F)F)cn4)cc3)ccc21 |  |  |  | 2900 | 0.95 | 1800 |
| O=C(O)C[C@@H]1CCc2cc(OCCCOc3ccc4[nH]ccc4c3)ccc21 |  |  |  | > 10000 | 24 | 1800 |
| CCCc1cc(-c2nc3c(s2)CCC3)ccc1OCCCOc1ccc2c(c1)CC[C@H]2CC(=O)O |  |  |  | 328 | 3.5 | 94 |
| COc1cc(-c2nc(C)c(C)s2)ccc1OCCCOc1ccc2c(c1)CC[C@H]2CC(=O)O |  |  |  | 83 | 4 | 33 |
| COc1cc(C#N)ccc1OCCCOc1ccc2c(c1)CC[C@H]2CC(=O)O |  |  |  | 7500 | 14 | 700 |
